# Screens: PubChem, Johns Hopkins Ion Channel Center
# Sampled rows, rich in hits. Any-hit rate of the full collection: about 3.5%.
# MrgX1 agonist – agonists of human MrgX1 receptor, primary screen, HEK293 cells, Fluo-4 calcium flux | Fluo-4 calcium fluorescence, agonist mode; stronger effect = higher value | actives 0.44% (n = 310,000) | B-score at 10 µM | Mas-related G-protein coupled receptor member X1 (Homo sapiens), Q96LB2;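 active = calcium response B-score plate-corrected fluorescence ratio at least 3 library SD, with starting fluorescence B-score inside 5 SD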
# Target sequence (Q96LB2 whole entry, looked up): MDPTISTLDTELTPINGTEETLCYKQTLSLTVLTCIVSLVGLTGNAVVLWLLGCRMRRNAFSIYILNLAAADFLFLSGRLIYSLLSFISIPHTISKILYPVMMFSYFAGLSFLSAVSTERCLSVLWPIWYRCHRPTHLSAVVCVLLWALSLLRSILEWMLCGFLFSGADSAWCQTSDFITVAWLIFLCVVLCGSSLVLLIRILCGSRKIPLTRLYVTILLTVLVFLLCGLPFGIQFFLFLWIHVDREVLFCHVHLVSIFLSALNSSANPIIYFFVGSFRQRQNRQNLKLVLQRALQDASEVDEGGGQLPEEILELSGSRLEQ
#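 Test system: HEK293 cells stably expressing human MrgX1 receptor; Input: fifteen thousand cells per well; Dosing: compound delivered in addition one of three; Schedule: overnight seeding, then 1 h dark dye loading; Technique: Fluo-4 NW calcium fluorescence; Measure: B-scored fluorescence response ratio; Controls: positive and negative controls per plate.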
# MrgX1 allo act – positive allosteric modulators of MrgX1, primary screen, HEK293 cells, Fluo-4 calcium flux; FDSS; stronger effect = higher value; B-score at 10 µM; actives 0.63% (n = 310,000);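 active = plate-corrected calcium response at least 3 library SD above typical, normal starting fluorescence, not activating the receptor alone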;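 also: compound read alongside a low EC10 to EC30 dose of BAM8-22 agonist; peak minus trough fluorescence over baseline measured at the second addition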
# MrgX1 antagonist – antagonists of human MrgX1 receptor, primary screen, HEK293 cells, Fluo-4 calcium flux | BAM8-22 antagonism; stronger effect = lower value | B-score at 10 µM | actives 1.3% (n = 310,000) | AID 588676, 2011;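 active = calcium-response B-score plate-corrected more than 3 library SD below zero, starting fluorescence within 5 deviations, no agonist response on first addition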;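 also: peak minus trough fluorescence over baseline after final BAM8-22 challenge near maximal dose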
# RGS4 act – RGS4 potentiators or activators, primary screen, cell-based, HEK293 M3R inducible RGS4, calcium flux; carbachol calcium flux Fluo4; stronger effect = lower value; B-score at 10 µM; actives 0.92% (n = 310,000); AID 463111, 2010;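 active = B-score of the integrated calcium signal more than 4 SD below the library mean, with starting fluorescence not abnormally high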;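 also: negative B-score means reduced calcium response which marks RGS4 activation or potentiation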
#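 test system = M3R-expressing HEK293 line, RGS4 induced by doxycycline | probe or stimulus = carbachol at ECmax as muscarinic agonist stimulus | timing = dye loading 30 min 37 °C, buffer rest 30 min RT | signal = calcium dye Fluo4 fluorescence | evaluation = B score from integrated fluorescence ratio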
# RGS4 inh – RGS4 inhibitors, primary screen, cell-based, HEK293 M3R inducible RGS4, calcium flux; actives 0.45% (n = 310,000); Regulator of G-protein signaling 4 (Homo sapiens), P49798; Fluo-4 calcium flux; stronger effect = higher value; triggered by carbachol at its EC20; B-score at 10 µM;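 active = B-score, a plate-corrected calcium signal, over three deviations above library mean, with baseline fluorescence within five deviations of library mean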;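 also: RGS4 expression induced by doxycycline in cells with stable M3 receptor; B-score is computed from the integrated fluorescence ratio over baseline after carbachol; higher B-score means a larger calcium signal and so more RGS4 inhibition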
# Target sequence (P49798 whole entry, looked up): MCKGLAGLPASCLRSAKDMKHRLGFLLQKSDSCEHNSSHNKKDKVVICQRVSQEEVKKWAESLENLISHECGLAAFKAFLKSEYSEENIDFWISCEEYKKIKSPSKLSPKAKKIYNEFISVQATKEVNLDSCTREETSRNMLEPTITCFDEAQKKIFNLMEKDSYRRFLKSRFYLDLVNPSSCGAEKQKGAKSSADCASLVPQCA
# MrgX1 ant reconf – MrgX1 receptor antagonists, duplicate retest, confirmation, HEK293 cells, Fluo-4 calcium flux; remaining BAM8-22 calcium response % of control (stronger effect = lower value), % at 10 µM; AID 602420, 2012; shares compounds with MrgX1 antagonist; actives 19% (n = 2,300); BAM8-22 calcium flux; stronger effect = lower value;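 active = remaining agonist calcium response no higher than 100% minus 3 SD of agonist-only control wells, with starting fluorescence near control levels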;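 also: agonist BAM8-22 given at a near maximal EC90 to ECmax level; peak minus minimum fluorescence divided by baseline after agonist addition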
# HEK293 Ca flux – nonspecific calcium signal in parental HEK293, confirmation, counter-screen for MrgX1 antagonist project, parental HEK293 cells, Fluo-4 calcium flux; Fluo-4 calcium fluorescence, FDSS; fluorescence ratio F(max-min)/F0 at 10 µM; shares compounds with MrgX1 antagonist; actives 2% (n = 4,000);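 active = duplicate-averaged calcium fluorescence ratio at least three times the standard deviation of buffer wells, a nonspecific response in parental cells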
# HEK293 Ca counter – calcium response in parental HEK293 cells, primary screen, counter-screen for MrgX1 allosteric activator project, cell-based, Fluo-4 calcium flux, duplicate; shares compounds with MrgX1 antagonist; Fluo-4 fluorescence ratio; stronger effect = higher value; fluorescence ratio F(max-min)/F0 at 10 µM; actives 0.4% (n = 4,000); AID 624114, 2012;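 active = calcium fluorescence ratio, averaged over duplicates, at least 3 SD of the buffer-well ratio, meaning a nonspecific response in receptor-free cells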;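 also: untransfected parental HEK293 lacking MrgX1 used as counterscreen for MrgX1 allosteric activators; fluorescence change taken during the second addition on a kinetic imager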
# HEK293 Ca cntr2 – calcium response in parental HEK293 cells, primary screen, counter-screen for MrgX1 agonist project, cell-based, Fluo-4 calcium flux, duplicate, agonist mode | shares compounds with MrgX1 antagonist | Fluo-4 calcium fluorescence (FDSS); stronger effect = higher value | fluorescence ratio F(max-min)/F0 at 10 µM | actives 8.7% (n = 4,000) | AID 624115, 2012;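 active = calcium fluorescence ratio at least three times the spread of buffer wells, meaning a non-specific response in parental cells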
# Numbers stand for hits; - = inactive; . = no result given.
SMILES,MrgX1 agonist,MrgX1 allo act,MrgX1 antagonist,RGS4 act,RGS4 inh,MrgX1 ant reconf,HEK293 Ca flux,HEK293 Ca counter,HEK293 Ca cntr2
O=C(COc1ccc(S(=O)(=O)N2CCCC2)cc1Cl)NCc1ccccn1,-,-,-6.17,-,-,-,-,-,-
CC(Sc1nnnn1-c1ccc(O)cc1)c1nc2ccccc2c(=O)[nH]1 (centres undefined),-,-,-,-,-,.,.,.,.
COc1cccc(N=C2NC(=O)/C(=C/c3cc([N+](=O)[O-])ccc3O)S2)c1,-,-,-11,-,-,-,-,-,-
CCc1c(C)nc(SCC(=O)c2ccc(C)c(C)c2)[nH]c1=O,-,-,-7,-,-,-,-,-,-
O=C(O)c1ccc(Br)c(S(=O)(=O)N2CCCC2)c1,-,-,-5.6,-,-,-,-,-,-
Clc1cccc(Cl)c1CO/N=C/c1cccs1,-,-,-,-,-,.,.,.,.
CC(C)C(NS(=O)(=O)c1ccc2c(c1)C(C)(C)C(=O)N2C)C(=O)NCc1ccc(F)cc1 (centres undefined),-,-,-,-,-,.,.,.,.
Cc1cc(Br)ccc1OCCOCCN1CCCC1,-,-,-,-,-,.,.,.,.
O=C(NC1CCCCCCC1)c1ccc(Br)o1,-,-,-4.7,-,-,-,-,-,-
COc1ccccc1-c1coc2cc(OC(=O)N3CCOCC3)ccc2c1=O,-,-,-,-,-,.,.,.,.
CCOC(=O)c1oc2ccccc2c1CSc1nnnn1-c1ccc(OC)cc1,-,-,-7.15,-,-,-,-,-,-
Cc1nnc(C)n1/N=C/c1cccnc1,-,-,-7.1,-,-,-,-,-,-
O=C(O)c1cccc(Cn2c(Cl)c(/C=N/NC(=O)c3ccco3)sc2=O)c1,-,-,-,-,-,.,.,.,.
Cc1ccc(CNc2oc(-c3cccs3)nc2C#N)cc1,-,-,-5.37,-,-,-,-,-,-
COC(=O)c1c(N)sc(C(C)=O)c1C,-,-,-8.4,-,-,-,-,-,-
COc1ccccc1C1C(C#N)=C(N)N(c2cccnc2)C2=C1C(=O)CC(C)(C)C2 (centres undefined),-,-,-8.8,-,-,-,-,-,-
CC(=O)c1ccc(NC(=S)NC(C)c2ccc(Cl)cc2Cl)cc1 (centres undefined),-,-,-10,-,-,-,-,-,-
COC(=O)[C@H](C)[C@@H]1C[C@@]1(C)[C@@H](NC(=O)OCc1ccccc1)c1ccccc1,-,-,-5.45,-,-,75.3%,-,-,-
O=C(COc1ccc(S(=O)(=O)N2CCOCC2)cc1Cl)NCc1ccccn1,-,-,-,-,-,.,.,.,.
Cc1cc(C)n2ncc(C(=O)Nc3cccc(O)c3)c2n1,-,-,-5.9,-,-,-,-,-,-
O=C(NCc1ccc(Cl)cc1)C(=O)NCC(c1cccnc1)N1CCN(c2ccc(F)cc2)CC1 (centres undefined),-,-,-4.68,-,-,76.9%,-,-,-
CCOc1cc(C(=O)NCCC(=O)N2CCC3(CC2)NCCc2[nH]cnc23)cc(OCC)c1OCC,-,-,-,-,-,.,.,.,.
Cc1ccc(OCc2cc(C(=O)N3CCC(c4ccccc4Cl)C3)no2)cc1C (centres undefined),-,-,-,-,-,.,.,.,.
COc1ccc(CCNCC(=O)Nc2ccc(C(=O)N3CCCCC3)cc2)cc1,-,-,-,-,-,.,.,.,.
CCCCNC(=S)Nc1ccc(SC(F)F)cc1,-,-,-6.9,-,-,-,-,-,-
SMILES,MrgX1 agonist,MrgX1 allo act,MrgX1 antagonist,RGS4 act,RGS4 inh,MrgX1 ant reconf,HEK293 Ca flux,HEK293 Ca counter,HEK293 Ca cntr2
Cn1c(=O)c2nnn(/N=C(\c3ccccc3)C3CC3)c2n(C)c1=O,-,-,-5.08,-,-,67.7%,-,-,-
COCCCN(C(=S)NC(=O)C12CC3CC(CC(C3)C1)C2)c1c(N)n(Cc2ccccc2)c(=O)[nH]c1=O,-,-,-,-,-,.,.,.,.
Cc1[nH]n(-c2ccccc2)c(=O)c1/C=N/c1nn[nH]n1,-,-,-,-,-,.,.,.,.
CCc1cccc(NC(=O)CCC(=O)N2CCSc3ccccc32)c1,-,-,-,-,-,.,.,.,.
COc1cc2cc(C(=O)O)[nH]c2c(OC)c1OC,-,-,-5.7,-,-,-,-,-,-
CCOc1ccc2nc(NC(=O)CC3Oc4ccccc4NC3=O)sc2c1 (centres undefined),-,-,-,-,-,.,.,.,.
CC(=O)Nc1cccc(/C(C)=N/NS(=O)(=O)c2ccc(C)cc2)c1,-,-,-,-,-,.,.,.,.
O=S(=O)(NNc1ccc(Cl)nn1)c1ccc(F)cc1,-,-,-,-,-,.,.,.,.
Cc1cc(NCc2ccco2)n2ncnc2n1,-,-,-7.1,-,-,-,-,-,-
CCOC(=O)[C@H]1[C@H]2COc3ccc(Br)cc3[C@@H]2N2C(=O)c3cc(Br)ccc3NC(=O)[C@@]12C,-,-,-,.,.,.,.,.,.
Cn1c(C(=O)N2CCc3ccccc3C2)cc2c(=O)n3ccccc3nc21,-,-,-5.81,-,-,-,-,-,-
CCOC(=O)c1c(-c2ccccc2)oc2ccc(OCC)cc12,-,-,-,-,-,.,.,.,.
Cc1cc(=O)[nH]c(N/N=C/c2ccco2)n1,-,-,-,-,-,.,.,.,.
Cn1c(SCC(N)=O)nnc1-c1ccc(S(=O)(=O)N2CCCC2)cc1,-,-,-,-,-,.,.,.,.
Cc1ccc(Cl)c(OCC(=O)Nc2sc(C)c(C)c2C#N)c1,-,-,-7.9,-,-,-,-,-,-
